Assay results reported in ChEMBL document CHEMBL3421591, “Improved Synthesis of Biotinol-5'-AMP: Implications for Antibacterial Discovery” (ACS Med Chem Lett, 2015).
Values after ≈ are worked out from the molar mass of the structure shown. Active and inactive are the calls of the source. The calls are words filed in the database; no cut-off is given here.

Key:
[1] = test system: Mycobacterium tuberculosis; test: Antimicrobial activity against Mycobacterium tuberculosis 37892293 after 16 to 20 hrs by two-fold microdilution broth method; assay type: functional
[2] = test system: Mycobacterium tuberculosis; test: Antimicrobial activity against Mycobacterium tuberculosis H37Rv after 16 to 20 hrs by two-fold microdilution broth method; assay type: functional
[3] = test system: Mycobacterium tuberculosis; test: Antimicrobial activity against Mycobacterium tuberculosis 3688023 after 16 to 20 hrs by two-fold microdilution broth method; assay type: functional
[4] = Inhibition of Acinetobacter calcoaceticus recombinant BPL using 3H-biotin as substrate after 10 mins by liquid scintillation counting analysis; conditions: read-out: Ki(app)
In short: (§1)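 In vitro biotinylation assay measuring radiolabeled biotin incorporation onto an acceptor protein by each recombinant BPL, run at varying inhibitor concentrations. Apparent Ki was fitted with the Morrison tight-binding equation, accounting for the BPL concentration in the assay. It was then extrapolated using each enzyme's apparent K_M for biotin, assuming inhibition competitive with biotin.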

[5] = Inhibition of Staphylococcus aureus recombinant BPL using 3H-biotin as substrate after 10 mins by liquid scintillation counting analysis; conditions: read-out: Ki(app); in short: as §1
Enterococcus faecium = test: Antimicrobial activity against Enterococcus faecium after 16 to 20 hrs by two-fold microdilution broth method; assay type: functional
Escherichia coli = test: Antimicrobial activity against Escherichia coli ATCC 25922 after 16 to 20 hrs by two-fold microdilution broth method; assay type: functional
Staphylococcus = test: Antimicrobial activity against coagulase-negative Staphylococcus after 16 to 20 hrs by two-fold microdilution broth method; assay type: functional
Staphylococcus aureus [6] = test: Competitive inhibition of Staphylococcus aureus recombinant BPL using 3H-biotin as substrate by Lineweaver-Burk plot analysis
In short: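 S. aureus BPL biotinylation with ³H-biotin: enzyme velocity measured across varying biotin concentrations at inhibitor 0, 20, 100 and 200 nM. Double-reciprocal Lineweaver–Burk plots of 1/velocity vs 1/biotin were used to define the inhibition mode, with K_M and V_max compared across inhibitor levels. Points are mean ± SEM of three replicates.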

[7] = Cytotoxicity against human HepG2 cells after 24 to 48 hrs by WST-1 assay; assay type: cell-based
Staphylococcus aureus [8] = test: Antimicrobial activity against methicillin-sensitive Staphylococcus aureus after 16 to 20 hrs by two-fold microdilution broth method; assay type: functional
Enterococcus faecalis = test: Antimicrobial activity against Enterococcus faecalis after 16 to 20 hrs by two-fold microdilution broth method; assay type: functional
[9] = Inhibition of Klebsiella pneumonia recombinant BPL using 3H-biotin as substrate after 10 mins by liquid scintillation counting analysis; set-up: species or system Klebsiella pneumoniae; conditions: read-out: Ki(app); in short: as §1
[10] = Inhibition of Mycobacterium tuberculosis recombinant BPL using 3H-biotin as substrate after 10 mins by liquid scintillation counting analysis; conditions: read-out: Ki(app)
In short: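 Recombinant BPL activity was measured as radiolabelled biotin incorporated onto an acceptor protein, across a range of inhibitor concentrations. Apparent Ki came from the Morrison tight-binding equation, because Ki values lay within 10-fold of the BPL concentration used. Binding was treated as competitive with biotin, so values were extrapolated using the apparent KM for biotin.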

Staphylococcus aureus [11] = test: Antimicrobial activity against methicillin-resistant Staphylococcus aureus after 16 to 20 hrs by two-fold microdilution broth method; assay type: functional

## Nc1ncnc2c1ncn2[C@@H]1O[C@H](CNS(=O)(=O)NC(=O)CCCC[C@@H]2SC[C@@H]3NC(=O)N[C@@H]32)[C@@H](O)[C@H]1O
[1]
  MIC: 0.1 µg/mL (≈ 0.175 µM)
[2]
  MIC: 0.1 µg/mL (≈ 0.175 µM)
[3]
  MIC: 0.1 µg/mL (≈ 0.175 µM)

## Nc1ncnc2c1ncn2[C@@H]1O[C@H](COP(=O)(O)OCCCCC[C@@H]2SC[C@@H]3NC(=O)N[C@@H]32)[C@@H](O)[C@H]1O
[1]
  MIC: 2.5 µg/mL (≈ 4.47 µM)
[4]
  Ki: 461 nM
[5]
  Ki: 18 nM
Enterococcus faecium
  MIC: > 128 µg/mL
Escherichia coli
  MIC: > 128 µg/mL
Staphylococcus
  MIC: 1 µg/mL (≈ 1.79 µM)
Staphylococcus aureus [6]
  inhibition: Active
[7]
  CC50: > 200 µg/mL
[2]
  MIC: 2.5 µg/mL (≈ 4.47 µM)
Staphylococcus aureus [8]
  MIC: 2 µg/mL (≈ 3.57 µM)
Enterococcus faecalis
  MIC: > 128 µg/mL
[9]
  Ki: 482 nM
[10]
  Ki: 52 nM
Staphylococcus aureus [11]
  MIC: 2 µg/mL (≈ 3.57 µM)
[3]
  MIC: 0.5 µg/mL (≈ 0.894 µM)
